Screening results deposited in PubChem by The Scripps Research Institute Molecular Screening Center.
In the library only some 1.9% were active in any assay of this set; here they are far more common.
CHRM5 agonist: human M5 muscarinic receptor agonists, primary screen, CHO-K1 cells, Fluo-8 calcium fluorescence. Muscarinic acetylcholine receptor M5 (Homo sapiens), P08912. CHO-K1 hM5 cells; 0% DMSO wells, 100% maximal acetylcholine response. activation, % at 3 µM. 360,000 tested, 0.19% active;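 active = activation above the run's mean over test compounds plus 3 SD, cut at about 23% in these data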;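 note: signal is peak over basal fluorescence ratio across the kinetic read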
Target sequence (P08912 whole entry, looked up): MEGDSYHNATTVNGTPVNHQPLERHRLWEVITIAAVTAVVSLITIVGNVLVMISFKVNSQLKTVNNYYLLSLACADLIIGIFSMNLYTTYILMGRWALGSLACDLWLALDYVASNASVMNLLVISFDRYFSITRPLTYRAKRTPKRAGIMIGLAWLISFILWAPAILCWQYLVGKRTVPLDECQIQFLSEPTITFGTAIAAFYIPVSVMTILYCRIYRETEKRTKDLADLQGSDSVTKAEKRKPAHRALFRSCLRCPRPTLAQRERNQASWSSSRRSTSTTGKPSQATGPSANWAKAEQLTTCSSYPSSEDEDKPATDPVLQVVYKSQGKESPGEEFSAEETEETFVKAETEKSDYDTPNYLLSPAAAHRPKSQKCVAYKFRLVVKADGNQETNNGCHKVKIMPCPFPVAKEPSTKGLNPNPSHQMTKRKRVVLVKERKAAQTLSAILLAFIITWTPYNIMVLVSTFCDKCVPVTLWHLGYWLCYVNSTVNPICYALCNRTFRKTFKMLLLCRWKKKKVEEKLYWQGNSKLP
M5 PAM: human M5 muscarinic receptor positive allosteric modulators, primary screen, CHO-K1 cells, Fluo-8 calcium fluorescence; Muscarinic acetylcholine receptor M5 (Homo sapiens), P08912; CHO-K1 hM5, ACh EC20 PAM; 0% = ACh EC20, 100% = ACh EC100; activation, % at 3 µM; 360,000 tested, 0.3% active; AID 624038, 2012;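 active = activation above the run cutoff, the mean activation of all test compounds plus 3 SD, cut at about 18% in these data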
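Test system: CHO-K1 hM5 cells / Doses: single-point, 3 µM nominal / Times: Post-acetylcholine fluorescence recording 140 s / Technique: Fluo-8 calcium fluorescence / Measure: Max/basal fluorescence ratio as % of EC20–EC100 ACh window / Benchmarks: low control EC20 acetylcholine (0%), high control EC100 acetylcholine (100%) / Replicates: one well per compound, no replicates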
CHRM4 PAM: human M4 muscarinic receptor positive allosteric modulators, primary screen, CHO-K1 cells, Fluo-8 calcium fluorescence | CHO-K1 hM4/Gqi5, ACh EC20; 0% = ACh EC20, 100% = maximal ACh | activation, % at 3 µM | 360,000 tested, 0.4% active | AID 624126, 2012;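 active = activation above its plate's cutoff, the mean activation of sample wells plus 3 SD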
M4 antag: human M4 muscarinic receptor antagonists, primary screen, CHO cells, Fluo-8 calcium fluorescence; Muscarinic acetylcholine receptor M4 (Homo sapiens), P08173; CHO-hM4 cells, ACh EC80; inhibition, % at 3 µM; 360,000 tested, 0.73% active; AID 624125, 2012;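 active = inhibition above its plate's cutoff, the mean inhibition of sample wells plus 3 SD, cut at about 27% in these data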;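 note: 0% = acetylcholine EC80 with DMSO and 100% = DMSO without agonist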
M4 ag: human M4 muscarinic receptor agonists, primary screen, CHO-K1 cells, Fluo-8 calcium fluorescence. Muscarinic acetylcholine receptor M4 (Homo sapiens), P08173. 360,000 tested, 0.14% active. AID 624127, 2012. activation, % at 3 µM. CHO-K1 hM4/Gqi5; vehicle 0%, full acetylcholine response 100%;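 active = activation above the run mean over all test wells plus 3 SD, cut at about 32% in these data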;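 note: peak over basal fluorescence ratio per well then scaled between controls; 0% = DMSO wells and 100% = acetylcholine at EC100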
CHRM5 antagonist: human M5 muscarinic receptor antagonists, primary screen, CHO cells, Fluo-8 calcium fluorescence; 360,000 tested, 0.59% active; Muscarinic acetylcholine receptor M5 (Homo sapiens), P08912; CHO-hM5 cells, ACh EC80; AID 624040, 2012; inhibition, % at 3 µM;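 active = inhibition above a per-plate cutoff, the mean of that plate's test compounds plus 3 SD, cut at about 27% in these data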;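 note: 0% = acetylcholine EC80 with DMSO and 100% = DMSO without agonist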
Numbers without * were called inactive; ! = a repeat was not active.

SMILES | CHRM5 agonist | M5 PAM | CHRM4 PAM | M4 antag | M4 ag | CHRM5 antagonist
CC(C)N(C(=O)[C@H]1C[C@H](CC(=O)NCCC2=CCCCC2)C(=O)N2CCc3c([nH]c4ccc(Cl)cc34)[C@]12C)C(C)C | 0 | -3 | 3 | -10 | 0 | 5
CCCCCCC(C)n1[nH]c(=O)cc1N (stereo unspecified) | -22 | 7 | -9 | -2 | 0 | 5
COc1ccc(Cl)cc1NC(=O)c1nnn(CC(=O)Nc2ccc3c(c2)OCO3)c1N | -3 | 3 | 20* | 9 | 2 | -9
O=C(NC1CC1)C1CCN(C2CCN(C(=O)/C=C/c3ccc(F)cc3)CC2)CC1 | -2 | 4 | 7 | -13 | 2 | -17
Cc1ccc(-c2nc(CNC(=O)c3ccco3)cs2)cc1 | 0 | -2 | 2 | -3 | 7 | 5
Cc1ccc(-n2c(-c3ccccc3)c[n+]3c2CCc2ccccc2-3)c(C)c1 | -14 | -22 | -20 | 26 | 4 | 35*
Cc1ccc(NC(=O)c2snc3ccc(Cl)cc23)cc1C | -7 | -12 | 9 | -3 | 2 | 31*
Cn1c(=O)c2c(nc(Oc3ccc4c(c3)OCO4)n2Cc2ccc(Cl)cc2)n(C)c1=O | 1 | 33* | 1 | 7 | 1 | 0
Cc1cc(C)nc(SCc2ccc(C(=O)N/N=C/c3ccccn3)cc2)n1 | 2 | -13 | -11 | 3 | 16 | 6
COc1ccc(-c2csc(C(C)(O)c3cccc(F)c3)n2)cc1 (stereo unspecified) | -1 | -11 | -11 | 37* | 4 | 8
CC(C)(C)NC(=O)C(c1ccccc1)n1c(-c2ccc(-c3ccccc3)cc2)nc2ccccc21 (stereo unspecified) | -1 | -12 | 0 | -14 | 1 | -6
Cc1sc2ncnc(N/N=C/c3ccc(O)cc3)c2c1C | 2 | -2 | 19 | -1 | 3 | -4
COc1ccc(NC(=O)CN(C)S(=O)(=O)c2ccc3c(c2)CC(C)N3C(C)=O)cc1OC (stereo unspecified) | 0 | -9 | -5 | 7 | 7 | 23
COc1cccc(NC(=O)COC(=O)c2ccc(F)cc2F)c1 | 2 | 2 | -3 | 3 | 2 | -1
O=C(C1CCN(S(=O)(=O)c2cnc[nH]2)CC1)N1CCN(c2ccc([N+](=O)[O-])cc2)CC1 | -4 | -2 | 14* | -9 | 1 | 12
CSc1cccc(NC(N)=O)c1 | 4 | 8 | 0 | -5 | 0 | -4
Cc1nnc2c(NC3CCCCC3)nc3ccccc3n12 | -1 | 2 | 3 | 5 | 0 | 4
CC(C)(C)n1nnnc1C(c1cccc(C#N)c1)N1CCCCCC1 (stereo unspecified) | 3 | 26* | 14 | -4 | 0 | 9
NC(Cc1ccc(Cl)cc1)c1csc(NC(=O)Nc2ccccc2)n1 (stereo unspecified) | 4 | 1 | -2 | 27* | 28 | 7
CN(C)c1ccc2nc3c(=O)[nH]c(=O)nc-3n(CC(O)C(O)C(O)CO)c2c1 (stereo unspecified) | 12 | 1 | -12 | 13 | 48* | 1
Cc1ccccc1CS(=O)(=O)c1ncc(Cl)c(C(=O)Nc2ccc(F)cc2)n1 | -4 | 1 | -4 | 29* | 3 | 14
CN(C(=O)CSc1nc2ccc(Cl)cc2[nH]1)C1CCS(=O)(=O)C1 (stereo unspecified) | 1 | 23* | 7 | 4 | 0 | -4
CCCOc1ccc(C(=O)Nc2ccc(N3CCN(C(=O)c4ccco4)CC3)cc2)cc1 | -3 | -9 | 0 | -10 | 3 | 13
O=C1N[C@@H](c2ccccc2)COC(=O)[C@@H](Cc2ccc(F)cc2)C/C=C\C[C@@H]1CC(=O)N(CCO)Cc1ccccc1 | 15 | -31 | -13 | 17 | 56* | 10
CCOC(=O)CNc1nc(Cl)nc(NC(C)(C)C)n1 | 3 | -12 | -5 | -5 | 0 | 4
SMILES | CHRM5 agonist | M5 PAM | CHRM4 PAM | M4 antag | M4 ag | CHRM5 antagonist
Cc1ccc(-n2nc3c(n2)/C(=N/O)CC/C3=N\O)cc1 | -4 | 34* | 13 | 0 | 0 | -3
CN(C(=O)c1ccc(NC(=O)Cc2cccc(NC(=O)C3CCN(C(=O)c4ccccc4)CC3)c2)cc1)C1CCCC1 | 2 | 3 | 0 | 6 | 0 | 1
CNc1cncc(-c2ccc(CN(C)C)cc2)n1 | 0 | 0 | -3 | -6 | 0 | 0
COc1ccc(-c2ccc(C(=O)NCc3ccc(F)c(F)c3)c3occc23)c(C)c1 | -2 | -10 | -3 | 10 | 5 | 4
CC[N+](C)(CC)CCC/C(=N/O)C(O)(c1ccccc1)c1ccccc1 | -18 | -22 | -14 | 33* | 0 | 14
COc1ccc(C)c2sc(NC(=O)C3=COCCO3)nc12 | 1 | 6 | 36* | -9 | 15 | -6
CCOC(=O)CNC1CC(=O)N(c2ccc(Br)cc2)C1=O (stereo unspecified) | 5 | 21* | 6 | 1 | 0 | -6
O=c1[nH]c(C2CCN(S(=O)(=O)c3ccc(F)cc3)CC2)nc2c1nnn2Cc1ccc2c(c1)OCCO2 | -7 | -3 | -12 | 81* | -1 | 0
O=S(=O)(CCNCCc1ccccc1)NC1CCCCC1 | 0 | -4 | -5 | 0 | 1 | 0
COc1ccc(-c2csc(NC(=O)CN3C(=O)C4CC=CCC4C3=O)n2)cc1OC (stereo unspecified) | -1 | -13 | -6 | 8 | 9 | 29*
CC1CCN(CCCNC(=O)c2cc3c(Cl)nc4ccccc4c3s2)CC1 | -4 | 8 | -2 | -3 | 2 | -2
CCCCNc1c(-c2ccc(-c3ccc(C(C)=O)cc3)c(OC)c2)nc2cc(C)ccn12 | -10 | -36 | -13 | 25 | 7 | 17
CN(C)c1ccc(C(=O)OCC(=O)NC2CCCCC2)cc1 | 1 | 35* | 1 | -16 | 2 | -15
CCS(=O)(=O)N1CCN(C(=O)c2ccco2)CC1 | 2 | 1 | 3 | -1 | 2 | -4
CC(C)N(C(=S)Nc1cccc(S(=O)(=O)N(C)C)c1)c1ccccc1 | 5 | 19* | 2 | -1 | 1 | 3
CCCCNc1c(-c2ccc(SC3CCCCC3)c(OC)c2)nc2ccc(C)cn12 | 4 | -8 | -5 | 35*! | 4 | 8
Cc1cc(C)c(S(=O)(=O)N2CCCOC2CNC(=O)C(=O)NCCc2c[nH]c3ccccc23)c(C)c1 (stereo unspecified) | 7 | -17 | -15 | 10 | 24 | 20
CCc1ccccc1NC(=O)c1onc(C)c1Cl | -1 | -9 | -16 | 55* | 0 | 7
